Measured values from different studies.
Compare with care: the assays were run in different laboratories.
Effect on: enzyme activity
Action: inhibitor
PDGFRA: Platelet-derived growth factor receptor alpha (PDGFRA, Homo sapiens, UniProt P16234)
PDGFRA V561D: Platelet-derived growth factor receptor alpha (PDGFRA, Homo sapiens, UniProt P16234, V561D)
PDGFRA D842V: Platelet-derived growth factor receptor alpha (PDGFRA, Homo sapiens, UniProt P16234, D842V)

| Compound | target | method | concentration | inhibition [%] |
| --- | --- | --- | --- | --- |
| CNC(=O)c1cc2c(Oc3ccc(NC(=O)C4(C(=O)Nc5ccc(F)cc5)CC4)cc3)ccnc2cc1OC | PDGFRA | radiometric | 1 µM | 71 |
| COc1cc2ncnc(Nc3ccc(Oc4ccccc4)c(C)c3C)c2cc1OC | PDGFRA V561D | – | 1 µM | 7 |
| O=C(CSc1nc2nccnc2c(=O)n1CCc1ccccc1)Nc1nccs1 | PDGFRA | – | 10 µM | 16 |
| COc1cc(-c2cc(-c3ccc(N4CCNCC4)cc3)cnc2N)cc(OC)c1OC | PDGFRA D842V | – | 0.1 µM | 54 |
| CNCc1ccc(-c2cc(-c3nc(-c4ccc(S(=O)(=O)C(C)C)cc4)cnc3N)on2)cc1 | PDGFRA | – | 2 µM | 9 |
| CC/C(=N\NC(=O)NCc1cccc(O)c1)c1ccc(O)c(C)c1O | PDGFRA D842V | – | 0.1 µM | 1.1 |
| CNC(=O)c1cc(Oc2ccc(NC(=O)Nc3ccc(Cl)c(C(F)(F)F)c3)cc2)ccn1 | PDGFRA V561D | – | 0.3 µM | 99 |
| COc1cc2ncnc(Nc3ccc(Oc4ccccc4)cc3C)c2cc1OC | PDGFRA V561D | – | 1 µM | 20 |
| CCCS(=O)(=O)Nc1ccc(F)c(C(=O)c2c[nH]c3ncc(-c4ccc(Cl)cc4)cc23)c1F | PDGFRA | – | 1 µM | < 10 |
